Measured values published in ChEMBL document CHEMBL2046313, “Discovery and evaluation of a non-Zn chelating, selective matrix metalloproteinase 13 (MMP-13) inhibitor for potential intra-articular treatment of osteoarthritis” (J Med Chem, 2012).

Key:
Rattus norvegicus [1] = assay: Toxicity in Sprague-Dawley rat assessed as joint irritation at 0.5 mg/kg, ia measured after 48 hrs; assay type: organism-based; design: dose 0.5 mg/kg; conditions: in vivo, other
Rattus norvegicus [2] = assay: Toxicity in Sprague-Dawley rat assessed as adverse effects at 0.5 mg/kg, ia measured after 48 hrs; assay type: organism-based; design: dose 0.5 mg/kg; conditions: in vivo, other
Matrilysin = target: T1, Matrilysin (Homo sapiens, UniProt P09237); assay: Inhibition of human recombinant MMP7 using MCA-Pro-Leu-Gly-Leu-Dpa-Ala-Arg-NH2.AcOH as substrate preincubated for 10 mins measured by fluorescence analysis
T1 sequence (P09237 whole entry): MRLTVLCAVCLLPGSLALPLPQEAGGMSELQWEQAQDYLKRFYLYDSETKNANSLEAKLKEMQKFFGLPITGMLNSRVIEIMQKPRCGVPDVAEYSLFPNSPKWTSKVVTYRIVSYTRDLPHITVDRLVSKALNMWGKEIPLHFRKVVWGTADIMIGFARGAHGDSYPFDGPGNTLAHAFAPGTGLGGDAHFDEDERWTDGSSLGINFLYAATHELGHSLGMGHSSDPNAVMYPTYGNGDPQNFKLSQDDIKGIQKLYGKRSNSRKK
Summary of the method: (§1)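 Catalytic domains of recombinant human MMPs were assayed with fluorogenic OmniMMP substrate in 50 mM Tris-HCl pH 7.5, 150 mM NaCl, 5 mM CaCl₂, 0.05% Brij-35. Enzyme was 1–10 nM and substrate 4–10 μM, optimized per assay. Enzyme was preincubated 10 min with varying inhibitor concentrations, and IC50 was calculated from runs done at least in duplicate.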

Rattus norvegicus [3] = assay: Toxicity in Sprague-Dawley rat assessed as adverse effects at 0.5 mg/kg, ia measured after 3 weeks; assay type: organism-based; design: dose 0.5 mg/kg; conditions: in vivo, other, 504 h
[4] = target: Matrix metalloproteinase-9 (Homo sapiens, UniProt P14780); assay: Inhibition of human recombinant MMP9 using MCA-Pro-Leu-Gly-Leu-Dpa-Ala-Arg-NH2.AcOH as substrate preincubated for 10 mins measured by fluorescence analysis; summary of the method: as §1
[5] = Drug uptake in Sprague-Dawley rat synovial lavage at 0.5 mg/joint measured after 21 days; assay type: ADME; conditions: read-out: Drug uptake
Cartilage tissue = assay: Inhibition of collagen degradation in bovine articular cartilage assessed as inhibition of interlukein-1alpha/oncostatin M-induced C1,C2 release measured after 11 days by ELISA; assay type: functional, tissue-based; conditions: Bos taurus
Summary of the method: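 Freshly isolated bovine articular cartilage pieces (~3 mm²) were stimulated with 5 ng/mL IL-1α plus 50 ng/mL OSM, with or without compound, for 11 days. Medium was refreshed twice weekly. Collagen degradation products in the conditioned medium were quantified by C1,2C ELISA.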

[6] = target: Macrophage metalloelastase (Homo sapiens, UniProt P39900); assay: Inhibition of human recombinant MMP12 using MCA-Pro-Leu-Gly-Leu-Dpa-Ala-Arg-NH2.AcOH as substrate preincubated for 10 mins measured by fluorescence analysis; summary of the method: as §1
[7] = target: Matrix metalloproteinase-14 (Homo sapiens, UniProt P50281); assay: Inhibition of human recombinant MMP14 using MCA-Pro-Leu-Gly-Leu-Dpa-Ala-Arg-NH2.AcOH as substrate preincubated for 10 mins measured by fluorescence analysis; summary of the method: as §1
Plasma [8] = assay: Drug uptake in Sprague-Dawley rat plasma at 0.5 mg/kg, ia measured after 8 weeks; assay type: ADME, organism-based; design: dose 0.5 mg/kg; conditions: in vivo, other, 1344 h, BLD = below limit of detection
Rattus norvegicus [9] = species on record: Rattus norvegicus; assay: Toxicity in Sprague-Dawley rat assessed as impaired use of limbs at 0.5 mg/joint measured on day 56; assay type: organism-based; conditions: in vivo, other
[10] = Drug uptake in Sprague-Dawley rat cartilage at 0.5 mg/joint measured on day 56; assay type: ADME, tissue-based, Cartilage tissue; conditions: read-out: Drug uptake
Interstitial collagenase = target: T2, Interstitial collagenase (Homo sapiens, UniProt P03956); assay: Inhibition of human recombinant MMP1 using MCA-Pro-Leu-Gly-Leu-Dpa-Ala-Arg-NH2.AcOH as substrate preincubated for 10 mins measured by fluorescence analysis; summary of the method: as §1
T2 sequence (P03956 whole entry): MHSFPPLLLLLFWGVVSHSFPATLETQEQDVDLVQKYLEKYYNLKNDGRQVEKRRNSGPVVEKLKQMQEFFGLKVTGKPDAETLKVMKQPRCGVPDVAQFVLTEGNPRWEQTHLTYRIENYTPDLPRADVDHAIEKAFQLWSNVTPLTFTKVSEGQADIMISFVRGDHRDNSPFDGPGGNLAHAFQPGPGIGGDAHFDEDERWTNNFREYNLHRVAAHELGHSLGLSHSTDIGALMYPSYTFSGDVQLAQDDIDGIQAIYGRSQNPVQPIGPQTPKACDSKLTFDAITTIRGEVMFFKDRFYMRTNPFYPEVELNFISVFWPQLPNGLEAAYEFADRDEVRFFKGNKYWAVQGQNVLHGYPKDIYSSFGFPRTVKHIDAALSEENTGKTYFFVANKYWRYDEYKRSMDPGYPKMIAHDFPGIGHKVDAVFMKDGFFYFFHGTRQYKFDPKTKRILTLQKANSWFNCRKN

[11] = target: 72 kDa type IV collagenase (Homo sapiens, UniProt P08253); assay: Inhibition of human recombinant MMP2 using MCA-Pro-Leu-Gly-Leu-Dpa-Ala-Arg-NH2.AcOH as substrate preincubated for 10 mins measured by fluorescence analysis; summary of the method: as §1
Neutrophil collagenase = Neutrophil collagenase (Homo sapiens, UniProt P22894); assay: Inhibition of human recombinant MMP8 using MCA-Pro-Leu-Gly-Leu-Dpa-Ala-Arg-NH2.AcOH as substrate preincubated for 10 mins measured by fluorescence analysis; summary of the method: as §1
Plasma [12] = assay: Drug uptake in Sprague-Dawley rat plasma at 100 mg/kg, po measured after 8 weeks; assay type: ADME, organism-based; design: dose 100 mg/kg, route oral; conditions: in vivo, 1344 h, BLD = below limit of detection

Sequence of Matrix metalloproteinase-9 (P14780 whole entry): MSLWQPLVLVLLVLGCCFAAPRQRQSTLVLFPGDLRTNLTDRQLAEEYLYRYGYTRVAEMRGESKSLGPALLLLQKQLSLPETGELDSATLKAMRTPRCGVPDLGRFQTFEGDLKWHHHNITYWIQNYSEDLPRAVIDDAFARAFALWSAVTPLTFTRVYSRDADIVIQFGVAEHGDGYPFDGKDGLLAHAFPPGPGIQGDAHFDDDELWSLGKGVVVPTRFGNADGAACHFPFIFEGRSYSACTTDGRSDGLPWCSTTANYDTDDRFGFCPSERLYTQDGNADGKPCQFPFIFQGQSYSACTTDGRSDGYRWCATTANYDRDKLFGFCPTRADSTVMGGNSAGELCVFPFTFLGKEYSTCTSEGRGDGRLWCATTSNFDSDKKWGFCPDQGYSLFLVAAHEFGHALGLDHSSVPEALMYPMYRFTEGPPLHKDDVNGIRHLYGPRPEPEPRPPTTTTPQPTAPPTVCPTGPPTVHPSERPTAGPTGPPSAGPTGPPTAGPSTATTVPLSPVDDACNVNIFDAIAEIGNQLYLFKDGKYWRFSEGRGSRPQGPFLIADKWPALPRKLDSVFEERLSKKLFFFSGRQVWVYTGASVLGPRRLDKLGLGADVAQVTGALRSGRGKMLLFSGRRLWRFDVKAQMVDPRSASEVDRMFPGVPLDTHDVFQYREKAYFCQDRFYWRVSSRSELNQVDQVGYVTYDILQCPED
Sequence of 72 kDa type IV collagenase (P08253 whole entry): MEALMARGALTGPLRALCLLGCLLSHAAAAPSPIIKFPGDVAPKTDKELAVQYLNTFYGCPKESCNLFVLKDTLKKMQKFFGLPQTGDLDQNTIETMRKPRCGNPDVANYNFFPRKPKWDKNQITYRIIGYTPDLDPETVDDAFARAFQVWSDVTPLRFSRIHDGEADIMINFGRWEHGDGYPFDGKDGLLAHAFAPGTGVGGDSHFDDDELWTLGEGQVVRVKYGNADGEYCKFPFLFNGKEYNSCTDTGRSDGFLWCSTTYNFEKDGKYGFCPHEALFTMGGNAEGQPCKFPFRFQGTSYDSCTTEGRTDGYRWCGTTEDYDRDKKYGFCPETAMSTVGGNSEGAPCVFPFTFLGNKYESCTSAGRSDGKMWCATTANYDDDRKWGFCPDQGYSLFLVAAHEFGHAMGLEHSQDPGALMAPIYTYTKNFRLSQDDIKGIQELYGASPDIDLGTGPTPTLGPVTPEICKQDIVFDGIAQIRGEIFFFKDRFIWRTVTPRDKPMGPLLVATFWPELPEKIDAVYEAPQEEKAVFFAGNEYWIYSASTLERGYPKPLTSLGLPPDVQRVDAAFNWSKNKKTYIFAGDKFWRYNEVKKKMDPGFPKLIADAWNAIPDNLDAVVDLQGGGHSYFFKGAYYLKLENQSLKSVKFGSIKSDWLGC
Sequence of Macrophage metalloelastase (P39900 whole entry): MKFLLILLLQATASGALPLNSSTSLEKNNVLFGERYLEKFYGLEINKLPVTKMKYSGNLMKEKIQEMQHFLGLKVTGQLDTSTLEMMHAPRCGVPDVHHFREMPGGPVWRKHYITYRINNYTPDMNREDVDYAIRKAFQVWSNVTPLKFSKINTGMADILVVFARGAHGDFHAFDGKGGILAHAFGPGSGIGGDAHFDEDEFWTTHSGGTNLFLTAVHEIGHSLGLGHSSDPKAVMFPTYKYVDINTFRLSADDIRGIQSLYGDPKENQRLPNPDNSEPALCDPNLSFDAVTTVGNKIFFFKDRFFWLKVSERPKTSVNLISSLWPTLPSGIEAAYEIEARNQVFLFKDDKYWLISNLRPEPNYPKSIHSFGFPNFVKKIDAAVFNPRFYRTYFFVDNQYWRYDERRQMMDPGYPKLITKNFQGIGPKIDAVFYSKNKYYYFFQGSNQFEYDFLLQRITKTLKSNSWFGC
Sequence of Neutrophil collagenase (P22894 whole entry): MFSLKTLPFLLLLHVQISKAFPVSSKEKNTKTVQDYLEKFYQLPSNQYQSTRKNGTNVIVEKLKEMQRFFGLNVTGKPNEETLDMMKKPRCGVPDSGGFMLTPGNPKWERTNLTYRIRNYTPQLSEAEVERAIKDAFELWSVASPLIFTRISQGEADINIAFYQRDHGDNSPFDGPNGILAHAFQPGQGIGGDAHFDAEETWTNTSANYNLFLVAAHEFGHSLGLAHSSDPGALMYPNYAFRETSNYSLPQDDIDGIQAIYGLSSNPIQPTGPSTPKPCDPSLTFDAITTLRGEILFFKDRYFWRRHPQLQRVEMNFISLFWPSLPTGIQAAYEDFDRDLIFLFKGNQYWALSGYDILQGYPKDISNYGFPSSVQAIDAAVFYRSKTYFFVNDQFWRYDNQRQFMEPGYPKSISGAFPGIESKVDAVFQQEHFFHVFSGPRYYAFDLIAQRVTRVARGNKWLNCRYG

IC50 (Matrilysin): > 20 µM | IC50 [4]: > 20 µM | concentration at 504 h [5]: 300 nM | IC50 (Cartilage tissue; 264 h): 0.02 µM | IC50 [6]: 0.655 µM | IC50 [7]: > 20 µM | Cp (Plasma [8]): BLD | concentration at 56 days [10]: ≥ 2000 nM | IC50 (Interstitial collagenase): > 20 µM | IC50 [11]: > 20 µM | IC50 (Neutrophil collagenase): 3.2 µM | Cp (Plasma [12]): BLD
SMILES: Cc1c(C(=O)O)ccc2c1CC[C@@H]2NC(=O)c1cc(C(=O)NCc2ccc3c(c2)NC(=O)CO3)nc2ccnn12
Activity (Rattus norvegicus [1]): Non-toxic | Activity (Rattus norvegicus [2]): Non-toxic | Activity (Rattus norvegicus [3]): Non-toxic | inhibition (Cartilage tissue): Dose-dependent effect | Activity (Rattus norvegicus [9]): Non-toxic
